# Screening results as filed in PubChem.
# Shown is part of a subset that was picked to be rich in hits.
# PGC1a Ac signal – raises PGC1a acetylation signal in U2OS cells. U2OS PGC1a acetylation AlphaScreen, overnight. activation, % at 15.6 µM. actives 0.21% (n = 350,000);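 active means every replicate reaching activation of at least 50%, whatever the mean replicate activation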;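 further: hits raise the AlphaScreen acetylation signal above neutral controls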
#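 Test system: U2OS cells expressing flag-PGC1a plus GCN5; Amount: 7000 U2OS cells per well; Compound: single test concentration per compound; Incubation: compound overnight at 37 °C, each detection step 1 h RT; Signal: AlphaScreen lysate read.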
# The depositor's hits bear a star.
SMILES,PGC1a Ac signal
CN1/C(=C\C(=O)c2cccc(S(=O)(=O)N3CCCCC3)c2)C(C)(C)c2ccccc21,-40
O=C(Cc1cccnc1)N1CC(=O)N2[C@H](CO)[C@@H](c3ccc(C#CC4CCCCC4)cc3)[C@H]2C1,-50
CN(CC(=O)Nc1ccc(F)c(F)c1)S(=O)(=O)c1cccc2nsnc12,63*
O=C(NC1CCCCC1)C(c1ccc2ncccc2c1)N(Cc1ccc2c(c1)OCO2)C(=O)c1ccc2c(c1)OCCO2 (centres undefined),-96
COc1cc(/C=C/c2cccc[n+]2C)ccc1OCC(=O)Nc1ccccc1,-42
CN(C)Cc1c(O)ccc2c1O/C(=C\C=C\c1ccccc1)C2=O,79*
CCN(CC)CCNc1nc(-c2ccc(OC)cc2)c(-c2ccc(OC)cc2)s1,-45
CC(C)(C)c1ccc2c(c1)OC(C(=O)N/N=C/c1ccc([N+](=O)[O-])o1)CO2 (centres undefined),165*
CC(=O)Nc1ccc(NC(=O)c2cc(=O)c3ccccc3o2)cc1,-42
COC(=O)c1ccc(Cl)c(NC(C)=O)c1,-47
Cc1cccc(CC2CC(=O)N(C3CCCCC3)C2=O)c1 (centres undefined),-46
O=c1[nH]nc(-c2ccc(NCCCO)c([N+](=O)[O-])c2)c2ccccc12,-59
Cc1cc(-c2c(C)[nH]n(-c3ccc(Cl)cc3)c2=O)n(-c2ccccc2)n1,-42
CC1CC1C(=O)OCC(=O)NCc1ccc(Cl)cc1 (centres undefined),55*
COC(=O)c1ccc2c(c1)C(C)(C)C(/C=C/c1ccccc1O)=[N+]2C,52*
CCc1ccc(C(=O)NNC(=O)Cn2c(=O)cnc3ccccc32)cc1,-40
CC(C)NC(=O)Nc1ccc2c(c1)C(=O)N([C@H](C)CO)C[C@@H](C)[C@H](CN(C)S(=O)(=O)c1ccccc1)OCCCC[C@@H](C)O2,-44
NS(=O)(=O)c1ccc(CCNC2CC(=O)N(Cc3ccccc3)C2=O)cc1 (centres undefined),-46
C=CC[C@@H](CC(=O)N[C@@H](CO)Cc1ccccc1)C(=O)N[C@@H](COC(=O)[C@@H](CC=C)CC(=O)OC(C)(C)C)Cc1c[nH]c2ccccc12,155*
C/C(=N\Nc1nc(C)cc(=O)[nH]1)C1CC1,-41
Brc1ccc2ncnc(NCc3ccccc3)c2c1,-42
O=C(Nc1ccc2c(c1)C(=O)N(c1ccccc1)C2=O)c1cccs1,-53
CCN(CCCNC(=O)CN(C)S(=O)(=O)c1cccc2nsnc12)c1ccccc1,89*
CC1(C)CC(=O)C(C=NCC(N)=O)=C(O)C1,-52
CCn1c(Cl)c(C=O)s/c1=N\S(=O)(=O)c1ccccc1,-78
SMILES,PGC1a Ac signal
O=C(CC1S/C(=N/N=C/c2c[nH]c3ccccc23)NC1=O)Nc1ccccc1 (centres undefined),-42
COc1ccc(S(=O)(=O)NCCC(=O)NCc2ccc(F)cc2)cc1,-80
O=c1oc(-c2ccccc2)cc(Cl)c1Cl,115*
NS(=O)(=O)c1ccc(-c2ccc(/C=C3\C(=O)Nc4cc(Cl)ccc43)o2)cc1,-49
O=C(CC(Nc1ccc(F)cc1)C(=O)O)c1ccccc1 (centres undefined),76*
C[C@H](CO)N1C[C@H](C)[C@H](CN(C)S(=O)(=O)c2ccc(F)cc2)Oc2ccc(NS(=O)(=O)c3cn(C)cn3)cc2C1=O,-51
Cc1noc(C)c1NC(=O)N[C@H]1C=C[C@H](CC(=O)NCc2ccc(Cl)c(Cl)c2)O[C@H]1CO,-49
CN1CCN2c3ncccc3Cc3ccccc3[C@@H]2C1,-46
O=C1N(Cc2ccccc2)Cc2ccccc2[C@@H]2OC(c3ccc(OCCCO)cc3)=N[C@]12Cc1ccccc1,52*
CCOC(=O)C1CCN(Cc2ccc(O)c3ncccc23)CC1,61*
O=C(C[C@@H]1CC[C@@H](NS(=O)(=O)c2ccc(F)cc2)[C@H](CO)O1)N1CCN(c2ccccc2)CC1,-49
CC(=O)Nc1cccc(-c2ccnc3c2CC(C)(C(=O)Nc2ccc(C(C)C)cc2)O3)c1 (centres undefined),70*
O=C(Nc1ccccc1)c1nnsc1S(=O)c1ccc(Cl)cc1 (centres undefined),125*
CNC[C@@H](CC1CCCCC1)NC[C@H](CC(C)C)NCCc1cccc(C(F)(F)F)c1,-88
COc1cccc(C(=O)c2c[nH]c(C(=O)NCc3cccnc3)c2)c1,86*
CC(=O)Nc1ccc(NC(=O)CN(c2cccc([N+](=O)[O-])c2)S(C)(=O)=O)cc1,455*
O=S1(=O)CC=C(CSC(=S)NC2CCS(=O)(=O)C2)C1 (centres undefined),-47
Cc1ccc(-n2c(O)c(C=NC3CCS(=O)(=O)C3)c3ccccc3c2=O)c(C)c1 (centres undefined),-57
C[C@@H]1CN([C@H](C)CO)S(=O)(=O)c2ccc(C3=CCCCC3)cc2O[C@H]1CN(C)Cc1ccccc1,-43
Cn1cc(C(=O)N/N=C/C(Br)=C\c2ccccc2)ccc1=O,128*
O=C(CSc1ccc(Cl)cc1)N/N=C/c1ccc([N+](=O)[O-])o1,92*
COc1ccc2cc3cc(C(=O)NCc4cccs4)oc3nc2c1,70*
C[C@H](CO)N1C[C@H](C)[C@@H](CN(C)Cc2cncnc2)Oc2cc(C#CC3CC3)ccc2S1(=O)=O,-50
Cc1c(/C=N/Nc2nc3ccccc3[nH]2)c2ccccc2n1C,121*
O=C1CSC(=Nc2ccc(Cl)cc2)N1Cc1ccco1,-47
SMILES,PGC1a Ac signal
CCCCCCNC(=O)O[C@@]12CN(S(=O)(=O)c3ccc(C)cc3)C[C@]1(O)Cn1c(=O)n(CCCCCC)c(=O)n1C2,-69
Cc1cc(C2=NNC(=NCCc3ccccc3)SC2)c(C)n1-c1c(C)n(C)n(-c2ccccc2)c1=O,-63
COc1ccccc1CNS(=O)(=O)c1cc(C)ccc1OC,-43
CCCCCCCCC(=O)O,-66
OCc1ccc2c(c1)c(-c1ccc3c(c1)OCCO3)c(-c1ccccc1)n2-c1ccccc1,178*
C/C(=N\N1CCN(c2ccccc2)CC1)c1ccccc1O,-40
O=S1(=O)CCC(N=Cc2ccc(-c3ccc(Cl)cc3)o2)C1 (centres undefined),-44
CC1(C(=O)Nc2cccc(C#N)c2)CCN1C(=O)CCc1ccccc1 (centres undefined),-44
Cc1cc(SCC(=O)NC(=O)NCc2ccco2)nc2ccccc12,85*
O=C(CSc1nc(O)cc(=O)n1-c1ccccc1)N1CCCCC1,-44
CC(=O)c1ccc(NC(=O)c2ccc([N+](=O)[O-])o2)cc1,101*
C=C1C(=O)[C@]23C[C@H]1CCC2[C@@]1(C)C(C[C@@H]3O)[C@](C)(C(=O)OC)CC[C@@H]1OC(C)=O (some centres undefined),-103
O=C1c2ccccc2C(=O)N1c1ccc(Cc2ccncc2)cc1,-56
O=S(=O)(c1ccc2[nH]ccc2c1)N1CCCCCC1,-68
O=C(Cc1ccc(-n2cccc2)cc1)NCc1cccs1,58*
CC1(C)OC(C)(C)/C(=C\c2ccc(OCC(N)=O)cc2)C1=O,-46
CCc1ccc(C(=O)CN(C#N)c2nc(C)cc(C)n2)cc1,-49
CN(C)CCNc1oc(COc2ccc(-c3ccccc3)cc2)nc1C#N,-58
O=P(COCCOCCOCCOCP(=O)(c1ccccc1)c1ccccc1)(c1ccccc1)c1ccccc1,-44
CC(C)(C)c1ccc(C(=O)Nc2ccc(C(=O)NCc3cccnc3)cc2)cc1,101*
CCCc1ccc(C(O)c2ncc(-c3cccc(F)c3)[nH]2)cc1 (centres undefined),-43
CN1C(=O)c2ccccc2C(C(=O)O)C1c1cccc([N+](=O)[O-])c1 (centres undefined),-44
O=C(Nc1cc(S(=O)(=O)N2CCOCC2)ccc1Cl)c1cc([N+](=O)[O-])ccc1Cl,67*
N#Cc1ccc(Oc2cccnc2)cc1C#N,53*
O=C(C[C@@H]1C=C[C@@H](NC(=O)Nc2ccc(F)cc2)[C@@H](CO)O1)NCCN1CCCC1,-48
